In brackets after ≈: the same amount, converted by molar mass.
Columns and labels:
Type in all cases: functional
SK-MEL-2 = test: Cytotoxicity against human SK-MEL-2 cells by MTT assay; conditions: read-out: ED50 (the source's name)
XF498 = test: Cytotoxicity against human XF498 cells by MTT assay; conditions: read-out: ED50 (the source's name)
Simian virus 40 [1] = test: Antiviral activity against SV40 virus assessed as inhibition of DNA replication at 125 uM; conditions: Betapolyomavirus macacae
Method in brief: (§1)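 Cell-free SV40 origin DNA replication: mixtures contained 40 mM creatine phosphate-di-Tris (pH 7.7), creatine kinase, 7 mM MgCl2, 0.5 mM DTT, 4 mM ATP, 200 µM UTP/GTP/CTP, 100 µM dATP/dGTP/dCTP, 25 µM [3H]dTTP, SV40 T-Ag, SV40 origin plasmid (pUC) and replication proteins. Incubated 90 min at 37 °C, then acid-insoluble radioactivity counted.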

Simian virus 40 [2] = test: Antiviral activity against SV40 virus assessed as inhibition of DNA replication at 500 uM; conditions: Betapolyomavirus macacae; method in brief: as §1
A549 = test: Cytotoxicity against human A549 cells by MTT assay; conditions: read-out: ED50 (the source's name)
SK-OV-3 = test: Cytotoxicity against human SKOV3 cells by MTT assay; conditions: read-out: ED50 (the source's name)
Simian virus 40 [3] = test: Antiviral activity against SV40 virus assessed as inhibition of DNA replication at 250 uM; conditions: Betapolyomavirus macacae; method in brief: as §1
HCT-15 = test: Cytotoxicity against human HCT-15 cells by MTT assay; conditions: read-out: ED50 (the source's name)

Compound | EC50 (SK-MEL-2) [µg/mL] | EC50 (XF498) [µg/mL] | inhibition at 125 µM (Simian virus 40 [1]) [%] | inhibition at 500 µM (Simian virus 40 [2]) [%] | EC50 (A549) [µg/mL] | EC50 (SK-OV-3) [µg/mL] | inhibition at 250 µM (Simian virus 40 [3]) [%] | EC50 (HCT-15) [µg/mL]
C#C/C=C\CCCCCCCCCCCCC/C=C\CCCC/C=C\CCCCC#C[C@@H](O)C#CCCCCCC/C=C/[C@H](O)C#C [NOR-3S,14S-PETROCORTYNE A] | 3.8 (≈ 5.93 µM) | 6.1 (≈ 9.52 µM) | 12 | 70 | 7.3 (≈ 11.4 µM) | 4.4 (≈ 6.86 µM) | 47 | 3.5 (≈ 5.46 µM)
C#C/C=C\CCCCCCCCCCCCC/C=C/C(=O)CCCC/C=C\CCCCC#C[C@@H](O)C#CCCCCCC/C=C/[C@H](O)C#C [PETROTETRAYNDIOL C] | 4.1 (≈ 6.13 µM) | 12.7 (≈ 19 µM) | 45 | 81 | > 10 | 4.2 (≈ 6.28 µM) | 46 | 5.7 (≈ 8.52 µM)

Source: ChEMBL document CHEMBL1144102, “New cytotoxic polyacetylenes from the marine sponge Petrosia” (1999)
